The source made the active and inactive calls. The rule behind the calls is not given here.
How the values were obtained:
[1] = tested on: Epidermal growth factor receptor (Homo sapiens), P00533 [L858R,T790M]; conditions: NCI-H1975, 33 nM
[2] = Antiproliferative activity against human H1299 cells expressing wild-type EGFR after 72 hrs by MTS assay; type: cell-based; conditions: NCI-H1299, 72 h
Summary of the method: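 MTS proliferation assay: cells exposed to compound for 72 h at six concentrations (0.1 nM to 10 μM), each concentration run six times. Cell number per line set to give an absorbance of 0.5–1.2 at […]. IC50 from a nonlinear sigmoidal dose–response fit. Values are means of at least three independent experiments.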

NCI-H358 = assay: Antiproliferative activity against human NCI-H358 cells expressing wild-type EGFR after 72 hrs by MTS assay; type: cell-based; conditions: NCI-H358, 72 h
[3] = biological target: T1, Tyrosine-protein kinase JAK3 (Homo sapiens) (UniProt P52333); assay: Binding affinity to JAK3 (unknown origin)
T1 sequence (whole entry): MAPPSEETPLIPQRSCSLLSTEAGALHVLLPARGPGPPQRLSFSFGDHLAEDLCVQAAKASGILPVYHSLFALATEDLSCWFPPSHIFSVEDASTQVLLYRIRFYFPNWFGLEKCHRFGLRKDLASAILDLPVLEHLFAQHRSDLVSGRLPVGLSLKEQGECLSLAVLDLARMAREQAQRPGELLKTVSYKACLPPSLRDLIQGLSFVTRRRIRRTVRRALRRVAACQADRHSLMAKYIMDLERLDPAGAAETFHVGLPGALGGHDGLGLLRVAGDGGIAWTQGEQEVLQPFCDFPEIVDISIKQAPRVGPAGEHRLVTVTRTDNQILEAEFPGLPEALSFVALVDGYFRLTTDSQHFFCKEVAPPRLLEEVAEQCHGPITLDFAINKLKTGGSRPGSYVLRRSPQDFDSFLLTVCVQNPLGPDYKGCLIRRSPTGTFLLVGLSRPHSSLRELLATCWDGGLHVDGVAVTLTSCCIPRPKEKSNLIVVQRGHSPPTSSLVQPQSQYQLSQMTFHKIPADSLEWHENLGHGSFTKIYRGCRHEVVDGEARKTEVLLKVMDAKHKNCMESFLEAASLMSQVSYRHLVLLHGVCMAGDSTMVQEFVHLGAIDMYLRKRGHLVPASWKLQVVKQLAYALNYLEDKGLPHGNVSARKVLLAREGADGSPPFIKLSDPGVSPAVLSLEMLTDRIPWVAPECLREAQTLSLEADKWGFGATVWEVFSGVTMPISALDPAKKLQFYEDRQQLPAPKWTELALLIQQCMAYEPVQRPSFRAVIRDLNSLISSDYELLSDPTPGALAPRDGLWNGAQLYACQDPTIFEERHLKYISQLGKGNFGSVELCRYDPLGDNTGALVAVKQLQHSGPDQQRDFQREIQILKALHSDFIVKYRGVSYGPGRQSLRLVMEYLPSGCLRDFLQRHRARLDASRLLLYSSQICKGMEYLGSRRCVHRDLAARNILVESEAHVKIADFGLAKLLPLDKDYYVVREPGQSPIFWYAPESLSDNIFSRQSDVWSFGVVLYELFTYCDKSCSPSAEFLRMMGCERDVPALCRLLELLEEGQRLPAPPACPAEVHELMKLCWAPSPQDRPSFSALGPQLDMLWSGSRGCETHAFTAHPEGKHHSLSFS

[4] = AUC (0 to infinity) in Sprague-Dawley rat at 5 mg/kg, iv by LC/MS analysis; type: ADME, organism-based; set-up: time infinity, dose 5 mg/kg, route intravenous; conditions: plasma
Summary of the method: (§1)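 Male Sprague-Dawley rats (180−220 g), n = 4 per route, single iv dose 5 mg/kg or oral gavage 25 mg/kg. Vehicle was 2% DMSO, 4% EtOH, 4% castor oil, 90% H2O. Orbital sinus blood was taken from 2 min to 72 h into heparinized tubes. Plasma levels were measured by LC/MS with propranolol internal standard and analysed by pharmacokinetic modelling.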

NCI-H1975 [5] = assay: Effect on EGFR protein level in human NCI-H1975 cells at 3 to 330 nM after 2 hrs by Western blotting analysis; type: functional, cell-based
Summary of the method: (§2)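 H1975 cells were grown 24 h, then treated for 2 h with DMSO or 3–330 nM compound. Lysates were sonicated, run on SDS-PAGE, blotted to PVDF, blocked in 5% BSA/TBST, and probed for phospho/total EGFR (pY1068), Akt and Erk1/2 (pT202/pY204) with peroxidase secondary antibodies. Blots are representative of three experiments.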

[6] = biological target: Proto-oncogene tyrosine-protein kinase receptor Ret (Homo sapiens) (UniProt P07949); assay: Binding affinity to RET (unknown origin)
NCI-H1975 [7] = assay: Effect on AKT protein level in human NCI-H1975 cells at 3 to 330 nM after 2 hrs by Western blotting analysis; type: functional, cell-based
Summary of the method: as §2

[8] = biological target: T2, Dual specificity mitogen-activated protein kinase kinase 5 (Homo sapiens) (UniProt Q13163); assay: Binding affinity to MEK5 (unknown origin)
T2 sequence (whole entry): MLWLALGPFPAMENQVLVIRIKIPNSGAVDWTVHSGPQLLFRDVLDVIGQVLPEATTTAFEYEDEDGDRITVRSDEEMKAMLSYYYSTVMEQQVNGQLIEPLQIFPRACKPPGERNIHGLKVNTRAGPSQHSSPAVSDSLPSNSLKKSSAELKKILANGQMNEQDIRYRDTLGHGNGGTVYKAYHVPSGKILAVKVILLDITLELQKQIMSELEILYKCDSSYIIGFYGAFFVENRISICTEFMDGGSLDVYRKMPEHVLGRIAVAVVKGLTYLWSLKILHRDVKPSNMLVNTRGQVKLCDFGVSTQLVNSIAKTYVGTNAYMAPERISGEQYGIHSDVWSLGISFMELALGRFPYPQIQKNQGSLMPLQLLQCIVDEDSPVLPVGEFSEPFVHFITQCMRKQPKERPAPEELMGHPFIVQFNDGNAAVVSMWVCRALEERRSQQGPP

NCI-H1975 [9] = assay: Effect on ERK protein level in human NCI-H1975 cells at 3 to 330 nM after 2 hrs by Western blotting analysis; type: functional, cell-based
Summary of the method: as §2

[10] = biological target: Tyrosine-protein kinase BTK (Homo sapiens) (UniProt Q06187); assay: Binding affinity to BTK (unknown origin)
[11] = biological target: Mast/stem cell growth factor receptor Kit (Homo sapiens) (UniProt P10721); assay: Binding affinity to KIT (unknown origin)
[12] = tested on: Epidermal growth factor receptor (Homo sapiens), P00533 [L858R,T790M]; conditions: NCI-H1975, 110 nM
[13] = biological target: Epidermal growth factor receptor (Homo sapiens, UniProt P00533, L858R); assay: Inhibition of EGFR L858R mutant (unknown origin); type: protein assay
[14] = biological target: Tyrosine-protein kinase ABL1 (Homo sapiens) (UniProt P00519); assay: Binding affinity to ABL1 (unknown origin)
[15] = Cmax in Sprague-Dawley rat at 5 mg/kg, iv by LC/MS analysis; type: ADME, organism-based; set-up: dose 5 mg/kg, route intravenous; conditions: in vivo
Summary of the method: as §1

[16] = AUC (0 to infinity) in Sprague-Dawley rat at 25 mg/kg, po by LC/MS analysis; type: ADME, organism-based; set-up: dose 25 mg/kg, route oral, time infinity; conditions: plasma
Summary of the method: as §1

[17] = biological target: Platelet-derived growth factor receptor beta (Homo sapiens) (UniProt P09619); assay: Binding affinity to PDGFRbeta (unknown origin)
Sequence of Platelet-derived growth factor receptor beta (Homo sapiens) (P09619 whole entry): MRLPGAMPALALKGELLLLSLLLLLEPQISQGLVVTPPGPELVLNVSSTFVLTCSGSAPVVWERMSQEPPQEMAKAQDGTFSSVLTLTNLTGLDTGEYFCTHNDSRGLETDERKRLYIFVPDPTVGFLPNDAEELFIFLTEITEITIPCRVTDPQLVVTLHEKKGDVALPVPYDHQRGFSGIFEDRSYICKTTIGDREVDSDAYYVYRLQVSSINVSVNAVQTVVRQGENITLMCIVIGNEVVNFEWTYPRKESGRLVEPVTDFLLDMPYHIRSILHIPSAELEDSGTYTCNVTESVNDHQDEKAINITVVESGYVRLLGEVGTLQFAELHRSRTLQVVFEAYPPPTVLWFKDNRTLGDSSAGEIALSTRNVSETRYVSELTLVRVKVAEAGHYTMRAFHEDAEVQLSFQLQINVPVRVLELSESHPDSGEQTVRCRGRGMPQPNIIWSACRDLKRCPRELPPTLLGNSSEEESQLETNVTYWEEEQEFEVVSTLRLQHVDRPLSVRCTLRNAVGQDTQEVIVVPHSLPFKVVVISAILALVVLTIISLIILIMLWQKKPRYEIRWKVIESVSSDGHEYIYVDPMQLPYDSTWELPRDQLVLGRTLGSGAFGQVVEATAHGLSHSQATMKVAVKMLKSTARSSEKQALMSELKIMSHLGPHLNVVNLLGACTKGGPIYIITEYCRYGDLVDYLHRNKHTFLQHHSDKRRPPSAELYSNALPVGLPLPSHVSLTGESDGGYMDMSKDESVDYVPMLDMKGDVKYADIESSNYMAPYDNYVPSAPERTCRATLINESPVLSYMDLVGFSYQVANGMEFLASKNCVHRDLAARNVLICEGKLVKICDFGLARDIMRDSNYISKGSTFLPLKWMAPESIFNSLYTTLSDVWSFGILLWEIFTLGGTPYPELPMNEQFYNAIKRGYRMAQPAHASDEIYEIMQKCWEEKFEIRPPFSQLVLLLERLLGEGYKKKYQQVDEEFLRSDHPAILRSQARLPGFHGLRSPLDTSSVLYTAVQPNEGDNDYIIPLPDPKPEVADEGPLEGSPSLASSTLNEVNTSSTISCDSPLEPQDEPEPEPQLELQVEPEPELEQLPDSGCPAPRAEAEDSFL

Sequence of Epidermal growth factor receptor (Homo sapiens), P00533 [L858R,T790M] (P00533 whole entry T790M/L858R, looked up): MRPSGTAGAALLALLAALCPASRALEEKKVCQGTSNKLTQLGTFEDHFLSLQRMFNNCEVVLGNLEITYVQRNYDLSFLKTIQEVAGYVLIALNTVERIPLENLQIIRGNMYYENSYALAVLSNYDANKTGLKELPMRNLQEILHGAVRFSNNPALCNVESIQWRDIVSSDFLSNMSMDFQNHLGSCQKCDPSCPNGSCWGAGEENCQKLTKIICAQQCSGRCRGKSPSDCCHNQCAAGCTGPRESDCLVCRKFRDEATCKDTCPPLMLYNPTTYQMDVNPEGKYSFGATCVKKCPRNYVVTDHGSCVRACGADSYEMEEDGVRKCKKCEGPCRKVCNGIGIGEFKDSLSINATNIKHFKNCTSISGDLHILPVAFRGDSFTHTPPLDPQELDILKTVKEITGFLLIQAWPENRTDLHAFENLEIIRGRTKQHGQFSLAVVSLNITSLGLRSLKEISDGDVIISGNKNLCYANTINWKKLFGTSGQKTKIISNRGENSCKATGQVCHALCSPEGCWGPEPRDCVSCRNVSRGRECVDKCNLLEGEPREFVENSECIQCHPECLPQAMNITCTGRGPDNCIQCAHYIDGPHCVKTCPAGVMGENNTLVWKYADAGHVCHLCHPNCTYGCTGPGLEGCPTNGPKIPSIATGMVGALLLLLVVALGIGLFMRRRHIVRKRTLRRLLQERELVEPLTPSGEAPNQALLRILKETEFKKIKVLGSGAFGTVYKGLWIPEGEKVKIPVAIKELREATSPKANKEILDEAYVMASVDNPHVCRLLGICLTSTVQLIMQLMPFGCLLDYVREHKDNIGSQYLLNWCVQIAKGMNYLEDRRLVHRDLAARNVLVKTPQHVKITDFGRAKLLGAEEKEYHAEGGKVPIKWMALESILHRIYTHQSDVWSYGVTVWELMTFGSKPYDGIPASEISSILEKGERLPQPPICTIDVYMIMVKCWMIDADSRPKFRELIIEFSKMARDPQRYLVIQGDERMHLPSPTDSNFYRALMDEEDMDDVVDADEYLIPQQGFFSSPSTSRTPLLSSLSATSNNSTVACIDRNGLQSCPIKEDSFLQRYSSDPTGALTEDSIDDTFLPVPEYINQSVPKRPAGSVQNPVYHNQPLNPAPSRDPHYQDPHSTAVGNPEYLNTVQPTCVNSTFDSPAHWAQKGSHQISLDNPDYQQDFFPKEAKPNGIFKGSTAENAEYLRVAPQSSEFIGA
Sequence of Proto-oncogene tyrosine-protein kinase receptor Ret (Homo sapiens) (P07949 whole entry): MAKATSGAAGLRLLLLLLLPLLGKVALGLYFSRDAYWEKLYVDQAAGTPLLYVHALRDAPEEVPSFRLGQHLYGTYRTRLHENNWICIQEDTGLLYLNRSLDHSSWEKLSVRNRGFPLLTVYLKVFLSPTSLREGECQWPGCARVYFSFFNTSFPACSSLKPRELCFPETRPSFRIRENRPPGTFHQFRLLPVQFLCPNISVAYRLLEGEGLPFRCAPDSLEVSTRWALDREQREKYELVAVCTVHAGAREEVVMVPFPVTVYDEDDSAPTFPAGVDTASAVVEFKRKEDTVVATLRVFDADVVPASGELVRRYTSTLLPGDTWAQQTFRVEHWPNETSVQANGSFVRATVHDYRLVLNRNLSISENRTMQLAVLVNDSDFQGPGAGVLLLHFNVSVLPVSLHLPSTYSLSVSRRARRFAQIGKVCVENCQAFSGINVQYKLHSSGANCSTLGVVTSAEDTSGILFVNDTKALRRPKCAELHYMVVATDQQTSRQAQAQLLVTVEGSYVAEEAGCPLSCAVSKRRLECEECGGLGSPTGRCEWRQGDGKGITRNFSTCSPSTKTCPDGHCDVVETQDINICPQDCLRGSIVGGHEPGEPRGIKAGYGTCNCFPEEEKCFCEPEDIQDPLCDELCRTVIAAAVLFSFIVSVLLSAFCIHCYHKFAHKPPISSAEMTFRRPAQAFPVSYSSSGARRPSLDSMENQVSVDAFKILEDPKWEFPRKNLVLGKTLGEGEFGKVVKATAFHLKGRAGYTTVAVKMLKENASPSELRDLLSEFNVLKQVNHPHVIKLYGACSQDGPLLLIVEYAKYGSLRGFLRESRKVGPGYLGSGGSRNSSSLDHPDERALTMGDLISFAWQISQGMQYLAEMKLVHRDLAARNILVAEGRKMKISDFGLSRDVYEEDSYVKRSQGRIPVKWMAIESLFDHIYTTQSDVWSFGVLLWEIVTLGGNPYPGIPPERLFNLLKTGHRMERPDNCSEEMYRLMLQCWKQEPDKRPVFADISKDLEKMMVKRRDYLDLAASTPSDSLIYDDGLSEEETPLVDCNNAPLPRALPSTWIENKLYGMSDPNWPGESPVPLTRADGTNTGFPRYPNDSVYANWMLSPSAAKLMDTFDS
Sequence of Tyrosine-protein kinase BTK (Homo sapiens) (Q06187 whole entry): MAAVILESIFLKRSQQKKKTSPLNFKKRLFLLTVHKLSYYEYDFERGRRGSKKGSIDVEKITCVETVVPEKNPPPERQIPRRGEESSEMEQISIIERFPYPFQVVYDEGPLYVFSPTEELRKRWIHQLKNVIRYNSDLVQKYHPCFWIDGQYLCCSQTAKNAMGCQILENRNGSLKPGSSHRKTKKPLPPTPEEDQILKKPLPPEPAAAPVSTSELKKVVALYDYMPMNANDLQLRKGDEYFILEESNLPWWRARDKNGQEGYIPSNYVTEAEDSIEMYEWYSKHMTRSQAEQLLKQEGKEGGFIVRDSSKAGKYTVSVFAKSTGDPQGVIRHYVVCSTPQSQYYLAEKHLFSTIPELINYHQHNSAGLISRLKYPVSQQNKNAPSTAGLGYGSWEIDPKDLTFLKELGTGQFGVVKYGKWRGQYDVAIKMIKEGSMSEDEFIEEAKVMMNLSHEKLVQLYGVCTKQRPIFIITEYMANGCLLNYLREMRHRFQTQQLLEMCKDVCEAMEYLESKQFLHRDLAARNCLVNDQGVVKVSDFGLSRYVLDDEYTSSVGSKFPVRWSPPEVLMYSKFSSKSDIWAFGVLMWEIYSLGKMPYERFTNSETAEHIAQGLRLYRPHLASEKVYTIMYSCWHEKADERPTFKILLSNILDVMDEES
Sequence of Mast/stem cell growth factor receptor Kit (Homo sapiens) (P10721 whole entry): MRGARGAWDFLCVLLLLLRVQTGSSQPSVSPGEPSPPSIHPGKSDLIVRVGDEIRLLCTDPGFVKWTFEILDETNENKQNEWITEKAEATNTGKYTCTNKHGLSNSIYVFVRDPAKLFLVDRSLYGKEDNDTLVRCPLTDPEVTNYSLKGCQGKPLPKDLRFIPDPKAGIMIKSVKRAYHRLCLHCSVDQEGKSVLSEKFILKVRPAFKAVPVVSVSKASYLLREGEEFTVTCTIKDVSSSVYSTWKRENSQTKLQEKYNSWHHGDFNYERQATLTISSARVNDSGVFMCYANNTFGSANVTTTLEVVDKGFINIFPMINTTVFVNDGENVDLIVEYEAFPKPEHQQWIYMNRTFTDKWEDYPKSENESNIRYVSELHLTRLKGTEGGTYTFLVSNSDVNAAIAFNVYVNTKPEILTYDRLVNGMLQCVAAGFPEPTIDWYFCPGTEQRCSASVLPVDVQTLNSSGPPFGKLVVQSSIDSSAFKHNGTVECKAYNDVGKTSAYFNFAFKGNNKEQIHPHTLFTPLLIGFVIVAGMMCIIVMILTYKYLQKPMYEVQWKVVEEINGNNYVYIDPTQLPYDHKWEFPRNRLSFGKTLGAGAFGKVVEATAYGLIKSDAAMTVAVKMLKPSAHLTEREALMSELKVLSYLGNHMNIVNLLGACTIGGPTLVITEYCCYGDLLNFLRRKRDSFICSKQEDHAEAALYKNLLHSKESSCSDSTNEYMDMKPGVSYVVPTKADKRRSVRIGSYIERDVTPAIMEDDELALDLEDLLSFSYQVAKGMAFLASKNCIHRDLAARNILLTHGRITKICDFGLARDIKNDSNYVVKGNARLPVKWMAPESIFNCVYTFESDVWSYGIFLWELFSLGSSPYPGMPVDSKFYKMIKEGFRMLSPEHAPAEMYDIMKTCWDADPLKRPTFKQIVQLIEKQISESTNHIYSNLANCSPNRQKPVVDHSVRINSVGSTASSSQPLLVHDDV

Which inhibition [1] does the source give for C=CC(=O)N1CC[C@H](N2C(=O)N(c3ccccc3)Cc3cnc(Nc4ccc(N5CCN(C)CC5)c(C)c4)nc32)C1 here?
The inhibition was “Active”.

And the IC50 [2]?
Its IC50 is 5.1 µM.

And the IC50 (NCI-H358)?
The IC50 was greater than 20 µM.

And the Activity [3]?
The Activity was “Active”.

What about the AUC(0-inf) [4] of the same compound?
The AUC(0-inf) was 1640 ng·h/mL.

And the Activity (NCI-H1975 [5])?
Its Activity is “inactive”.

What about the Activity [6] of the same compound?
Its Activity is “Active”.

What about the Activity (NCI-H1975 [7]) of the same compound?
The Activity was “inactive”.

What about the Activity [8] of the same compound?
The Activity was “Active”.

What about the Activity (NCI-H1975 [9]) of the same compound?
The Activity was “inactive”.

And the Activity [10]?
The Activity was “Active”.

And the Activity [11]?
The Activity was “Active”.

And the inhibition [12]?
The inhibition was “Active”.

And the IC50 [13]?
The IC50 was 0.003 µM.

What about the Activity [14] of the same compound?
Its Activity is “Active”.

And the Cmax [15]?
The Cmax was 3980 ng/mL.

What about the AUC(0-inf) [16] of the same compound?
Its AUC(0-inf) is 2490 ng·h/mL.

And the Activity [17]?
The Activity was “Active”.
